Each block holds one molecule with its values, some of them ahead of it.
Assays:
C2C12 cells = assay: C1-BODIPY-C12 fatty acid uptake inhibition in C2C12 myocytes; format: cell-based; conditions: Mus musculus, C2C12, read-out: IC50, inhibition of C1-BODIPY-C12 uptake
In short: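 C2C12 mouse myoblasts grown in DMEM with 10 % FBS and 2 mM L-glutamine at 37 °C, 5 % CO2. Differentiated for 96 h at 8x10^4 cells/well in DMEM with 10 % horse serum. Uptake of fluorescent C1-BODIPY-C12 read as cell-associated fluorescence at ex/em 485/528 nm across a range of test compound concentrations. IC50 from non-linear dose-response regression; 3 experiments in triplicate, mean ± SE.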

INS-1E cells [1] = assay: C1-BODIPY-C12 fatty acid uptake inhibition in INS-1E pancreatic β-cells; format: cell-based; conditions: read-out: IC50, inhibition of C1-BODIPY-C12 uptake
In short: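 INS-1E cells kept in RPMI 1640 with 5 % FBS, 1 mM pyruvate, 50 μM 2-mercaptoethanol and 10 mM HEPES at 37 °C, 5 % CO2. Seeded at 2x10^5 cells/well on collagen and used after 96 h. C1-BODIPY-C12 uptake read as cell-associated fluorescence at 485/528 nm against test compound concentration. IC50 by non-linear dose-response fit; 3 experiments in triplicate, mean ± SE.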

human adipocytes = assay: C1-BODIPY-C12 fatty acid uptake inhibition in primary human adipocytes; format: cell-based; conditions: read-out: IC50, inhibition of C1-BODIPY-C12 uptake
In short: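 Primary human preadipocytes seeded at 1.5x10^4 cells/well in alpha-MEM with 10 % FBS. Differentiated for 6 days with 540 μM IBMX plus 1 μM rosiglitazone, then kept without them until lipid droplets appeared. C1-BODIPY-C12 uptake read as cell-associated fluorescence at 485/528 nm across test compound concentrations. IC50 by non-linear dose-response fit; 3 experiments in triplicate.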

[2] = system: cell lines that are models for intestines, liver, muscle and pancreas; assay: Fatty acid uptake inhibition, summary over cell lines; format: cell-based; conditions: read-out: IC50, inhibition of fatty acid uptake
HepG2 cells [3] = assay: C1-BODIPY-C12 uptake in HepG2 cells; format: cell-based
In short: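 Inhibition kinetics in HepG2 cells using 7 test compound concentrations (1.25–15 μM) and 4 C1-BODIPY-C12 concentrations (2.5–10 μM). The plate reader's injectors dispensed compound, then added substrate at timed intervals. Initial uptake rates measured over 90 s by fluorescence. Best-fit inhibition model chosen by enzyme-kinetics analysis; points are mean with SD.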

HepG2 cells [4] = assay: Uptake of BODIPY FL-C16 and BODIPY FL-C5 in HepG2 cells; format: cell-based
Caco-2 cells [5] = assay: Uptake of BODIPY FL-C16 and BODIPY FL-C5 in Caco-2 cells; format: cell-based, human
HepG2 cells [6] = assay: Palmitate-induced lipid accumulation; format: cell-based; conditions: 50 μM compound, each concentration of PA (0-500 μM), 24 hrs
[7] = system: primary mouse hepatocytes; assay: Palmitate-induced lipid accumulation; format: cell-based, mice; conditions: 50 μM compound, each concentration of PA (0-500 μM)
In short: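 Hepatocytes isolated from 10–12-week 129S1/SvImJ mice and plated on collagen at 1.5x10^4 cells/well in DMEM with FBS, glucagon, hydrocortisone, EGF and insulin. Treated after 4–5 h of attachment with BSA-conjugated palmitate (0–500 μM, 2.5:1) with or without test compound (0–50 μM). Lipid measured by 30 μM Nile Red, 30 min at 37 °C, 485/590 nm. AFU per 10^6 cells; 3 experiments in triplicate.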

INS-1E cells [8] = assay: Palmitate-induced lipid accumulation; format: cell-based; conditions: 50 μM compound, each concentration of PA (0-500 μM), 24 hrs
In short: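 INS-1E cells, 96 h after plating, treated for 24 h with BSA-conjugated palmitate (0–500 μM, 2.5:1 PA:BSA) with or without test compound (0–50 μM). Stained with 30 μM Nile Red for 30 min at 37 °C and read at ex/em 485/590 nm. Results as AFU per 10^6 cells; 3 experiments in triplicate.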

HepG2 cells [9] = assay: Nuclear integrity; format: cell-based; conditions: PA 0-500 μM, Grassofermata 0-50 μM
[10] = system: primary mouse hepatocytes; assay: Nuclear integrity; format: cell-based, mice; conditions: primary murine hepatocytes; PA 0-500 μM, Grassofermata 0-50 μM
INS-1E cells [11] = assay: Nuclear integrity; format: cell-based; conditions: PA 0-500 μM, Grassofermata 0-50 μM
C57BL/6 male mice = assay: Inhibition of 13C-oleate absorption in mice; format: in vivo; conditions: single oral dose 300 mg/kg, 6 hrs post-label administration
In short: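 Male C57BL/6 mice, 12 per group, fasted 12 h and given tyloxapol 500 mg/kg i.p. Gavaged with test compound 300 mg/kg in flaxseed oil or with oil alone. After 1 h, received flaxseed oil containing 500 mg/kg 13C-oleate. Plasma collected at 0.5, 2 and 6 h, Folch-extracted with nonadecanoic acid as internal standard. GC-MS in SIM mode, m/z 296 (12C) and 314 (13C oleate methyl ester). Mean ± SE of 10–12 mice.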

[12] = Grassofermata level in mouse plasma; format: in vivo, mice; conditions: male, C57BL/6, mouse, oral, 300 mg/kg
In short: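 Male C57BL/6 mice, 10 weeks old, in groups of 12, fasted 12 h and given tyloxapol 500 mg/kg i.p. They then received test compound 300 mg/kg in flaxseed oil by gavage, followed 1 h later by a 13C-oleate bolus. Plasma (EDTA) taken 0.5, 2 and 6 h after oleate. Plasma mixed with acetonitrile containing an analogue internal standard, acidified with TFA and centrifuged. Analysed by LC-MS/MS (C18, 457.1→411.1) against a 0.09–3.3 ng/μl standard curve.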

Caco-2 cells [13] = conditions: 100 μM; cited from earlier work
HsFATP2 = conditions: 80 μM; yeast expressing HsFATP2; cited from earlier work

IC50 (C2C12 cells): 10.6 µM | IC50 (INS-1E cells [1]): 8.3 µM | IC50 (human adipocytes): 58.2 µM | IC50 [2]: 8 to 11 µM | IC50 (HepG2 cells [4]; Homo sapiens, HepG2, read-out: IC50, inhibition of BODIPY FL-C16 uptake): 17.3 ± 2.5 µM | IC50 (Caco-2 cells [5]; Homo sapiens, Caco-2, read-out: IC50, inhibition of BODIPY FL-C16 uptake): 13.5 ± 1.1 µM | concentration at 0.5 h [12]: 2100 ± 600 ng/mL | concentration at 2 h [12]: 3400 ± 700 ng/mL | concentration at 6 h [12]: 2900 ± 700 ng/mL
Structure (SMILES): O=c1cc(-c2ccc([N+](=O)[O-])cc2)[nH]c2c(-c3ccc(Cl)cc3)c(Cc3ccccc3)nn12 [Grassofermata, 2-benzyl-3-(4-chlorophenyl)-5-(4-nitrophenyl)pyrazolo[1,5-a]pyrimidin-7(4H)-one]
mechanism of inhibition of C1-BODIPY-C12 uptake (HepG2 cells [3]; HepG2, Grassofermata 1.25-15 μM, C1-BODIPY-C12 2.5-10 μM): non-competitive mechanism of inhibition | effect on transport of BODIPY FL-C5 (HepG2 cells [4]; HepG2, medium chain FA analog): did not affect | effect on transport of BODIPY FL-C5 (Caco-2 cells [5]; Caco-2, medium chain FA analog): did not affect | accumulation of lipid (Nile Red) (HepG2 cells [6]): significantly reduced | accumulation of lipid (Nile Red) [7]: significantly reduced | accumulation of lipid (Nile Red) (INS-1E cells [8]): significantly reduced | DAPI staining (nuclear integrity) (HepG2 cells [9]): reduced DAPI staining of cells in a dose dependent manner | DAPI staining (nuclear integrity) [10]: reduced DAPI staining of cells in a dose dependent manner | DAPI staining (nuclear integrity) (INS-1E cells [11]): reduced DAPI staining of cells in a dose dependent manner | reduction of the levels of labeled oleate in plasma (C57BL/6 male mice): 37%

Structure (SMILES): CCCCCCCCCCC[C@@H](C[C@@H]1OC(=O)[C@H]1CCCCCC)OC(=O)[C@H](CC(C)C)NC=O [Orlistat, reference compound]
effect on C1-BODIPY-C12 uptake (HepG2 cells [3]; standard FA transport assay, cell line not stated for Orlistat): no effect

Structure (SMILES): CN(C)CCCN1c2ccccc2Sc2ccc(Cl)cc21 [chlorpromazine]
inhibition of FA uptake (Caco-2 cells [13]): 30–50% | inhibition of C1-BODIPY-C12 uptake (HsFATP2): intermediate levels of inhibition

Structure (SMILES): CN1CCN(C2=Nc3cc(Cl)ccc3Nc3ccccc32)CC1 [clozapine, Clozapine]
inhibition of FA uptake (Caco-2 cells [13]): 30–50% | inhibition of C1-BODIPY-C12 uptake (HsFATP2): intermediate levels of inhibition
